Assay results reported in ChEMBL document CHEMBL1128240, “Studies on new acidic azoles as glucose-lowering agents in obese, diabetic db/db mice” (J Med Chem, 1995).
Active and inactive are the calls of the source. The rule behind the calls is not given here.

How the values were obtained:
[1] = system: Mus musculus; assay: percentage change in plasma glucose concentration of drug treated mice relative to vehicle controls at 100 mg/kg (once daily perorally x 4) in groups of db/db mice compared to vehicle control; type: functional; conditions: route oral
Summary of the method: (§1)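 Male C57BL/KsJ db/db mice (2-7 months, 35-60 g), 4 h fasted baseline tail blood on day 1; extremes excluded, randomized into groups (N = 4-6) of equal mean glucose. Dosed po as suspension in 2% Tween 80/saline on afternoons of days 1-3 (fed) and day 4 after 3 h fast. Plasma glucose (Abbott VP analyzer) 2 and 4 h post-dose, mean versus day-1 baseline; ANOVA with one-sided Dunnett's test against vehicle.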

[2] = system: Mus musculus; assay: percentage change in plasma glucose concentration of drug treated mice relative to vehicle controls at 20 mg/kg (once daily perorally x 4) in groups of db/db mice compared to vehicle control; type: functional; conditions: route oral; summary of the method: as §1
[3] = system: Mus musculus; assay: Percentage change in plasma glucose concentration of drug treated mice relative to vehicle controls at 100 mg/kg (once daily perorally x 4) in groups of db/db mice; NA = not active; type: functional, organism-based; design: dose 100 mg/kg; summary of the method: as §1
[4] = Partition coefficient (logP); type: physicochemical; conditions: octanol/water
Summary of the method: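 Manual shake-flask octanol/aqueous partition. Buffer was 0.01 M K2HPO4 at pH 7.4. Sample was shaken 1 min, equilibrated 4 h, and phases separated and centrifuged. Each phase was quantified by reverse-phase C18 HPLC (acetonitrile/0.01 M […] pH 3.5, 214 nm). Average of at least two runs.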

[5] = Dissociation constant measured by potentiometric titration (in duplicate) in 1:1 dioxane-water using a Fisher accumet pH meter model 630 and a Perkin-Elmer chart recorder model 56.; type: physicochemical
Summary of the method: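 Apparent pKa from potentiometric titration with 0.1 N NaOH in dioxane–water (1:1). Sample concentration 0.2 mM, solvent 30 mL, 25 °C, titrant flow 0.17 mL/min. Value is the average of two runs. The system was conditioned and checked in duplicate against piperazine, allantoin, barbituric acid and ciglitazone standards.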

[6] = system: Mus musculus; assay: percentage change in plasma glucose concentration of drug treated mice relative to vehicle controls at 100 mg/kg (once daily perorally x 4) in groups of db/db mice; Not active; type: functional, organism-based; design: dose 100 mg/kg; summary of the method: as §1
[7] = system: Mus musculus; assay: percentage change in plasma glucose concentration of drug treated mice relative to vehicle controls at 20 mg/kg (once daily perorally x 4) in groups of db/db mice; Not active; type: functional, organism-based; design: dose 20 mg/kg; summary of the method: as §1
[8] = system: Mus musculus; assay: percentage change in plasma glucose concentration of drug treated mice relative to vehicle controls at 20 mg/kg (once daily perorally x 4) in groups of db/db mice; NA = not active; type: functional, organism-based; design: dose 20 mg/kg; summary of the method: as §1
[9] = system: Mus musculus; assay: Percentage change in plasma glucose concentration of drug treated mice relative to vehicle controls at 20 mg/kg (once daily perorally x 4) in groups of db/db mice; NA = not active
[10] = system: Mus musculus; assay: percentage change in plasma glucose concentration of drug treated mice relative to vehicle controls at 73 mg/kg (once daily perorally x 4) in groups of db/db mice compared to vehicle control; type: functional; conditions: route oral; summary of the method: as §1
[11] = system: Mus musculus; assay: percentage change in plasma glucose concentration of drug treated mice relative to vehicle controls at 5 mg/kg (once daily perorally x 4) in groups of db/db mice; type: functional; conditions: route oral; summary of the method: as §1
[12] = system: Mus musculus; assay: percentage change in plasma glucose concentration of drug treated mice relative to vehicle controls at 20 mg/kg (once daily perorally x 4) in groups of db/db mice; type: functional; conditions: route oral; summary of the method: as §1
[13] = system: Mus musculus; assay: percentage change in plasma glucose concentration of drug treated mice relative to vehicle controls at 100 mg/kg (once daily perorally x 4) in groups of db/db mice; NA= not active; type: functional, organism-based; design: dose 100 mg/kg; summary of the method: as §1
[14] = system: Mus musculus; assay: percentage change in plasma glucose concentration of drug treated mice relative to vehicle controls at 100 mg/kg (once daily perorally x 4) in groups of db/db mice; type: functional; conditions: route oral; summary of the method: as §1
[15] = system: Mus musculus; assay: percentage change in plasma glucose concentration of drug treated mice relative to vehicle controls at 27 mg/kg (once daily perorally x 4) in groups of db/db mice; NA = not active; type: functional, organism-based; design: dose 27 mg/kg; summary of the method: as §1
[16] = system: Mus musculus; assay: percentage change in plasma glucose concentration of drug treated mice relative to vehicle controls at 53 mg/kg (once daily perorally x 4) in groups of db/db mice; NA = not active; type: functional, organism-based; design: dose 53 mg/kg; summary of the method: as §1
[17] = system: Mus musculus; assay: percentage change in plasma glucose concentration of drug treated mice relative to vehicle controls at 5 mg/kg (once daily perorally x 4) in groups of db/db mice; not active, generally less than -15% change; type: functional, organism-based; design: dose 5 mg/kg; summary of the method: as §1

`Cc1onc(O)c1Cc1ccc2ccccc2c1` gave a Change [1] of -48% and a Change [2] of -25%.
For `O=C(O)c1cc(-c2ccc3ccccc3c2)[nH]n1`, the Change [3] was “inactive”.
In the case of `Oc1n[nH]c(O)c1Cc1ccc2ccccc2c1`, the Change [3] is reported as “inactive”.
In the case of `O=C(O)CCc1ccc2ccccc2c1`, the logP ([4]; read-out: logP) is reported as 1.09, the pKa [5] is reported as 6.52 and the Change [6] is reported as “inactive”.
`Oc1[nH]nc(C(F)(F)F)c1Cc1ccc2c(c1)OCO2` showed a Change [2] of -38%.
In the case of `NNc1n[nH]c(O)c1Cc1ccc2ccccc2c1`, the Change [3] is reported as “inactive”.
With `O=C1NC(=O)C(Cc2ccc3ccccc3c2)=C1O` the Change [7] was “inactive”.
With `Oc1c(Cc2ccc3ccccc3c2)nnn1Cc1ccccc1` the Change [3] was “inactive”.
In the case of `Cc1noc(O)c1Cc1ccc2ccccc2c1Br`, the Change [8] is reported as “inactive”.
For `Oc1cc(C23CC4CC(CC(C4)C2)C3)n[nH]1`, the Change [9] was “inactive”.
With `COCc1noc(O)c1Cc1ccc2ccccc2c1` the Change [3] was “inactive”.
Molecule `Oc1[nH]nc(C(F)(F)F)c1Cc1ccc2nccnc2c1` has a Change [2] of -27%.
With `Nc1n[nH]c(O)c1Cc1ccc2ccccc2c1` the Change [10] was -27%.
In the case of `Cc1n[nH]c(O)c1Cc1ccccc1`, the Change [3] is reported as “inactive”.
`Oc1[nH]nc(C(F)(F)F)c1Cc1ccc2ccccc2c1` showed a Change [11] of -16%.
For `Cc1c(Cc2ccc3ccccc3c2)o[nH]c1=O`, the Change [3] was “inactive”.
Molecule `Cc1n[nH]c(O)c1Cc1ccc2ccccc2c1` has a Change [1] of -42% and a Change [2] of -31%.
For `CCc1o[nH]c(=O)c1Cc1ccc2ccccc2c1`, the Change [8] was “inactive”.
For `Oc1[nH]nc(C(F)(F)F)c1Cc1ccccc1`, the Change [1] was -33% and the Change [12] was -18%.
With `Oc1onc(-c2ccccc2)c1Cc1ccc2ccccc2c1` the Change [3] was “inactive”.
With `Oc1[nH]nc(C(F)(F)F)c1Cc1ccc2sccc2c1` the Change [2] was -29%.
With `Oc1[nH]nc2c1CCc1ccccc1-2` the Change [3] was “inactive”.
For `COC(=O)c1cc(-c2ccc3ccccc3c2)[nH]n1`, the Change [3] was “inactive”.
For `Oc1[nH]nc(C(F)(F)C(F)(F)C(F)(F)F)c1Cc1ccc2ccccc2c1`, the Change [13] was “inactive”.
With `Cc1c(O)nnn1Cc1ccc2ccccc2c1` the Change [3] was “inactive”.
With `Cc1n[nH]c(O)c1Cc1cccc2ccccc12` the Change [8] was “inactive”.
For `Cc1c(Cc2ccc3ccccc3c2)n[nH]c1O`, the Change [8] was “inactive”.
In the case of `Oc1cc(CSc2ccc3ccccc3c2)no1`, the Change [3] is reported as “inactive”.
`O=C(O)C(=O)/C=C(\O)c1ccc2ccccc2c1` gave a Change [1] of -28%.
Molecule `COC(=O)C(=O)/C=C(\O)c1ccc2ccccc2c1` has a Change [1] of -37%.
With `Cc1o[nH]c(=O)c1Cc1ccc2ccccc2c1Br` the Change [8] was “inactive”.
With `c1ccc2cc(Cc3nnn[nH]3)ccc2c1` the Change [7] was “inactive”, the logP ([4]; read-out: logP) was 0.72 and the pKa [5] was 5.77.
In the case of `Oc1n[nH]nc1Cc1ccc2ccccc2c1`, the Change [3] is reported as “inactive”.
With `Cc1n[nH]c(O)c1Cc1ccc2c(c1)OCCO2` the Change [2] was -21%.
Work on `Cc1[nH]oc(=O)c1Cc1ccc2ccccc2c1` yielded a Change [14] of -17%.
In the case of `Oc1cc(CSc2nc3ccccc3s2)n[nH]1`, the Change [3] is reported as “inactive”.
With `Oc1[nH]nc(-c2ccccc2)c1Cc1ccc2ccccc2c1` the Change [3] was “inactive”.
`CC(C)c1n[nH]c(O)c1Cc1ccc2ccccc2c1` gave a Change [1] of -30.4%.
With `CCCc1o[nH]c(=O)c1Cc1ccc2ccccc2c1` the Change [8] was “inactive”.
With `Oc1cc(CSc2nc3ccccc3s2)no1` the Change [3] was “inactive”.
With `Oc1[nH]nc(C(F)(F)C(F)(F)F)c1Cc1ccc2ccccc2c1` the Change [3] was “inactive”.
With `COCc1n[nH]c(O)c1Cc1ccc2ccccc2c1` the Change [8] was “inactive” and the Change [1] was -39%.
For `C[n+]1nn(Cc2ccccc2)c([O-])c1Cc1ccc2ccccc2c1`, the Change [13] was “inactive”.
In the case of `Cc1n[nH]c(O)c1Cc1ccc2ccccc2c1Br`, the Change [12] is reported as -20%.
With `O=[N+]([O-])c1ccc(-c2n[nH]c(O)c2Cc2ccc3ccccc3c2)cc1` the Change [3] was “inactive”.
In the case of `Cc1o[nH]c(=O)c1Cc1ccccc1`, the Change [3] is reported as “inactive”.
Work on `CC1(COc2ccc(CC3SC(=O)NC3=O)cc2)CCCCC1` (stereo not given) [CIGLITAZONE] yielded a Change [1] of -28%, a logP [4] of 3.61 and a pKa [5] of 7.8.
With `Oc1[nH]ncc1Cc1ccc2ccccc2c1` the Change [15] was “inactive”.
With `Oc1nnnn1Cc1ccc2ccccc2c1` the Change [3] was “inactive”.
With `Oc1[nH]nc(C(F)(F)F)c1Cc1ccc2c(Br)cccc2c1` the Change [2] was -22%.
With `Oc1[nH]nc2c1CCc1sccc1-2` the Change [3] was “inactive”.
With `Oc1cc(Cc2ccc3ccccc3c2)n[nH]1` the Change [3] was “inactive”.
With `Oc1[nH]nc(C(F)(F)F)c1Cc1ccc2c(c1)CCC(Cc1ccccc1)O2` (stereo not given) the Change [3] was “inactive”.
For `Cc1n[nH]c(O)c1CSc1nc2ccccc2[nH]1`, the Change [13] was “inactive”.
With `Cc1n[nH]c(O)c1Cc1nc2ccccc2o1` the Change [16] was “inactive”.
For `Cn1nnc(O)c1Cc1ccc2ccccc2c1`, the Change [8] was “inactive”, the logP ([4]; read-out: logP) was 2.12 and the pKa [5] was 9.11.
For `CCc1n[nH]c(O)c1Cc1ccc2ccccc2c1`, the Change [17] was “Not significant” and the Change [2] was -32%.
